Experimental data reported in ChEMBL document CHEMBL4402601, “Discovery of a Silicon-Containing Pan-Genotype Hepatitis C Virus NS5A Inhibitor” (J Med Chem, 2020).

Columns and labels:
[1] = tested on: Hepatitis C virus; assay: Antiviral activity against Hepatitis C virus subtype 1a H77 subgenomic replicon expressing NS5A infected in human HuH7 cells assessed as reduction in viral replication incubated for 3 days by luciferase reporter gene assay; assay type: functional, organism-based, Hepacivirus hominis; settings: subtype 1a H77, Huh-7, 72 h
In short: (§1)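 HCV replicon cell assay; inhibition of replication read as decrease in luciferase signal. Percent inhibition computed at each compound concentration; EC50 (pM) from nonlinear regression fit to a 4-parameter logistic equation. Values are means of triplicate wells, with each experiment run at least twice.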

[2] = tested on: Hepatitis C virus; assay: Antiviral activity against Hepatitis C virus subtype 1b Con1 subgenomic replicon expressing NS5A infected in human HuH7 cells assessed as reduction in viral replication incubated for 3 days by luciferase reporter gene assay; assay type: functional, organism-based, Hepacivirus hominis; settings: subtype 1b Con1, Huh-7, 72 h; in short: as §1
[3] = tested on: Hepatitis C virus; assay: Antiviral activity against Hepatitis C virus subtype 3a subgenomic replicon expressing NS5A infected in human HuH7 cells assessed as reduction in viral replication incubated for 3 days by luciferase reporter gene assay; assay type: functional, organism-based, Hepacivirus hominis; settings: Huh-7, 72 h; in short: as §1
[4] = tested on: Hepatitis C virus; assay: Antiviral activity against Hepatitis C virus subtype 6a subgenomic replicon expressing NS5A infected in human HuH7 cells assessed as reduction in viral replication incubated for 3 days by luciferase reporter gene assay; assay type: functional, organism-based, Hepacivirus hominis; settings: Huh-7, 72 h; in short: as §1
[5] = tested on: Hepatitis C virus; assay: Potency index, ratio of EC50 of to EC50 of compound for antiviral activity against Hepatitis C virus subtype 6a subgenomic replicon expressing NS5A infected in human HuH7 cells assessed as reduction in viral replication incubated for 3 days by luciferase reporter gene assay; assay type: functional, Hepacivirus hominis
[6] = Drug distribution in mouse plasma at 10 mg/kg, po incubated for 0.5 hrs by UPLC-MS/MS analysis; assay type: ADME, organism-based
In short: (§2)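 Oral dosing in mice and rats; compound measured in plasma and liver by UPLC-MS/MS at each time point, n = 3 (mean ± SD). LPR is mean liver concentration divided by mean plasma concentration.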

[7] = Drug distribution in mouse plasma at 10 mg/kg, po incubated for 3 hrs by UPLC-MS/MS analysis; assay type: ADME, organism-based; in short: as §2
[8] = Drug distribution in mouse plasma at 10 mg/kg, po incubated for 24 hrs by UPLC-MS/MS analysis; assay type: ADME, organism-based; in short: as §2
[9] = Drug distribution in rat plasma at 10 mg/kg, po incubated for 0.5 hrs by UPLC-MS/MS analysis; assay type: ADME, organism-based; in short: as §2
[10] = Drug distribution in rat plasma at 10 mg/kg, po incubated for 3 hrs by UPLC-MS/MS analysis; assay type: ADME, organism-based; in short: as §2
[11] = Drug distribution in rat plasma at 10 mg/kg, po incubated for 8 hrs by UPLC-MS/MS analysis; assay type: ADME, organism-based; in short: as §2
[12] = Drug distribution in mouse liver at 10 mg/kg, po incubated for 0.5 hrs by UPLC-MS/MS analysis; assay type: ADME, organism-based; settings: read-out: Drug uptake; in short: as §2
[13] = Drug distribution in mouse liver at 10 mg/kg, po incubated for 3 hrs by UPLC-MS/MS analysis; assay type: ADME, organism-based; settings: read-out: Drug uptake; in short: as §2
[14] = Drug distribution in mouse liver at 10 mg/kg, po incubated for 24 hrs by UPLC-MS/MS analysis; assay type: ADME, organism-based; settings: read-out: Drug uptake; in short: as §2
[15] = Drug distribution in rat liver at 10 mg/kg, po incubated for 0.5 hrs by UPLC-MS/MS analysis; assay type: ADME, organism-based; settings: read-out: Drug uptake; in short: as §2
[16] = Drug distribution in rat liver at 10 mg/kg, po incubated for 3 hrs by UPLC-MS/MS analysis; assay type: ADME, organism-based; settings: read-out: Drug uptake; in short: as §2
[17] = Drug distribution in rat liver at 10 mg/kg, po incubated for 8 hrs by UPLC-MS/MS analysis; assay type: ADME, organism-based; settings: read-out: Drug uptake; in short: as §2
[18] = Ratio of drug distribution in mouse liver to drug distribution in mouse plasma measured after 0.5 hrs by UPLC-MS/MS analysis; assay type: ADME, cell-free; in short: as §2
[19] = Ratio of drug distribution in mouse liver to drug distribution in mouse plasma measured after 3 hrs by UPLC-MS/MS analysis; assay type: ADME, cell-free; in short: as §2
[20] = Ratio of drug distribution in mouse liver to drug distribution in mouse plasma measured after 24 hrs by UPLC-MS/MS analysis; assay type: ADME, cell-free; in short: as §2
[21] = Ratio of drug distribution in rat liver to drug distribution in rat plasma measured after 0.5 hrs by UPLC-MS/MS analysis; assay type: ADME, cell-free; in short: as §2
[22] = Ratio of drug distribution in rat liver to drug distribution in rat plasma measured after 3 hrs by UPLC-MS/MS analysis; assay type: ADME, cell-free; in short: as §2
[23] = Ratio of drug distribution in rat liver to drug distribution in rat plasma measured after 8 hrs by UPLC-MS/MS analysis; assay type: ADME, cell-free; in short: as §2
[24] = Metabolic stability in mouse liver microsomes assessed as compound remaining at 1 uM incubated for 60 mins by UPLC-MS/MS analysis; assay type: ADME, Microsome; settings: read-out: Stability
In short: (§3)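 Pooled mouse, rat or human liver microsomes (0.5 mg/mL) with 1 μM compound, 1 mM NADPH, 5 mM MgCl₂ and 100 mM potassium phosphate pH 7.4. Pre-incubated 5 min at 37 °C, started with NADPH, then run 60 min at 37 °C. Quenched with ice-cold acetonitrile containing internal standard; parent remaining measured by UPLC-MS/MS.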

[25] = Metabolic stability in rat liver microsomes assessed as compound remaining at 1 uM incubated for 60 mins by UPLC-MS/MS analysis; assay type: ADME, Microsome; settings: read-out: Stability; in short: as §3
[26] = Metabolic stability in human liver microsomes assessed as compound remaining at 1 uM incubated for 60 mins by UPLC-MS/MS analysis; assay type: ADME, Microsome; settings: read-out: Stability; in short: as §3

Row | Compound | EC50 [1] | EC50 [2] | EC50 [3] | EC50 [4] | other results
1 | COC(=O)N[C@H](C(=O)N1CCC[C@H]1C(=O)Nc1ccc([C@@H]2CC[C@@H](c3ccc(NC(=O)[C@@H]4CCCN4C(=O)[C@@H](NC(=O)OC)C(C)C)cc3)N2c2cc(F)c(N3CC[Si](C)(C)CC3)c(F)c2)cc1)C(C)C | 0.9 pM | 0.4 pM | 11 pM | 88 pM | –
2 | COC(=O)N[C@H](C(=O)N1CCC[C@H]1C(=O)Nc1ccc([C@@H]2CC[C@@H](c3ccc(NC(=O)[C@@H]4CCCN4C(=O)[C@@H](NC(=O)OC)[C@@H](C)OC)cc3)N2c2ccc(N3CC[Si](C)(C)CC3)c(F)c2)cc1)[C@@H](C)OC | 12 pM | 2.9 pM | 6 pM | 242 pM | –
3 | COC(=O)N[C@H](C(=O)N1CCC[C@H]1C(=O)Nc1ccc([C@@H]2CC[C@@H](c3ccc(NC(=O)[C@@H]4CCCN4C(=O)[C@@H](NC(=O)OC)C(C)C)cc3)N2c2ccc(N3CC[Si](C)(C)CC3)c(F)c2)cc1)C(C)C | 0.8 pM | 0.4 pM | 8.8 pM | 182 pM | –
4 | COC(=O)N[C@H](C(=O)N1CCC[C@H]1C(=O)Nc1ccc([C@H]2CC[C@H](c3ccc(NC(=O)[C@@H]4CCCN4C(=O)[C@@H](NC(=O)OC)[C@@H](C)OC)cc3)N2c2ccc(N3CC[Si](C)(C)CC3)c(F)c2)cc1)[C@@H](C)OC | 65 pM | 16 pM | 14 pM | 454 pM | –
5 | COC(=O)N[C@H](C(=O)N1CCC[C@H]1C(=O)Nc1ccc([C@H]2CC[C@H](c3ccc(NC(=O)[C@@H]4CCCN4C(=O)[C@@H](NC(=O)OC)[C@@H](C)OC)cc3)N2c2cc(F)c(N3CC[Si](C)(C)CC3)c(F)c2)cc1)[C@@H](C)OC | 12 pM | 1.7 pM | 4.8 pM | 114 pM | –
6 | COC(=O)N[C@H](C(=O)N1CCC[C@H]1C(=O)Nc1ccc([C@H]2CC[C@H](c3ccc(NC(=O)[C@@H]4CCCN4C(=O)[C@@H](NC(=O)OC)C(C)C)cc3)N2c2cc(F)c(N3CC[Si](C)(C)CC3)c(F)c2)cc1)C(C)C | 0.9 pM | 0.4 pM | 37 pM | 463 pM | –
7 | COC(=O)N[C@H](C(=O)N1CCC[C@H]1c1nc2cc([C@@H]3CC[C@@H](c4cc5nc([C@@H]6CCCN6C(=O)[C@@H](NC(=O)OC)[C@@H](C)OC)[nH]c5cc4F)N3c3cc(F)c(N4CCC(c5ccc(F)cc5)CC4)c(F)c3)c(F)cc2[nH]1)[C@@H](C)OC | – | – | – | – | concentration at 0.5 h [6]: 0.414 µg/mL; concentration at 3 h [7]: 1.54 µg/mL; concentration at 24 h [8]: 0.718 µg/mL; concentration at 0.5 h [9]: 0.103 µg/mL; concentration at 3 h [10]: 0.0964 µg/mL; concentration at 8 h [11]: 0.0301 µg/mL; concentration at 0.5 h [12]: 94 ng/g; concentration at 3 h [13]: 193 ng/g; concentration at 24 h [14]: 69.6 ng/g; concentration at 0.5 h [15]: 155 ng/g; concentration at 3 h [16]: 102 ng/g; concentration at 8 h [17]: 18.9 ng/g; Kp at 0.5 h [18]: 0.43; Kp at 3 h [19]: 0.39; Kp at 24 h [20]: 0.11; Kp at 0.5 h [21]: 1.5; Kp at 3 h [22]: 1.1; Kp at 8 h [23]: 0.63
8 | COC(=O)N[C@H](C(=O)N1CCC[C@H]1C(=O)Nc1ccc([C@@H]2CC[C@@H](c3ccc(NC(=O)[C@@H]4CCCN4C(=O)[C@@H](NC(=O)OC)[C@@H](C)OC)cc3)N2c2ccc([Si](C)(C)C)cc2)cc1)[C@@H](C)OC | 12 pM | 1.6 pM | 7 pM | 247 pM | –
9 | COC(=O)N[C@H](C(=O)N1CCC[C@H]1C(=O)Nc1ccc([C@@H]2CC[C@@H](c3ccc(NC(=O)[C@@H]4CCCN4C(=O)[C@@H](NC(=O)OC)C(C)C)cc3)N2c2ccc(C(C)(C)C)cc2)cc1)C(C)C [OMBITASVIR] | – | – | – | – | remaining at 1 h, 1 µM [24]: 63.5%; remaining at 1 h, 1 µM [25]: 73.5%; remaining at 1 h, 1 µM [26]: 82.5%

More lines, main results first:

Row | EC50 [1] | EC50 [2] | EC50 [3] | EC50 [4] | Compound | other results
10 | 11 pM | 2.8 pM | 5.8 pM | 817 pM | CC[Si](CC)(CC)c1ccc(N2[C@H](c3ccc(NC(=O)[C@@H]4CCCN4C(=O)[C@@H](NC(=O)OC)C(C)C)cc3)CC[C@H]2c2ccc(NC(=O)[C@@H]3CCCN3C(=O)[C@@H](NC(=O)OC)C(C)C)cc2)cc1 | –
11 | 7.9 pM | 1.4 pM | 3 pM | 80 pM | COC(=O)N[C@H](C(=O)N1CCC[C@H]1C(=O)Nc1ccc([C@@H]2CC[C@@H](c3ccc(NC(=O)[C@@H]4CCCN4C(=O)[C@@H](NC(=O)OC)[C@@H](C)OC)cc3)N2c2ccc([Si](C)(C)C(C)(C)C)cc2)cc1)[C@@H](C)OC | Ratio EC50 [5]: 10
12 | 2.3 pM | 1 pM | 2 pM | 121 pM | CC[Si](CC)(CC)c1ccc(N2[C@H](c3ccc(NC(=O)[C@@H]4CCCN4C(=O)[C@@H](NC(=O)OC)[C@@H](C)OC)cc3)CC[C@H]2c2ccc(NC(=O)[C@@H]3CCCN3C(=O)[C@@H](NC(=O)OC)[C@@H](C)OC)cc2)cc1 | Ratio EC50 [5]: 7
13 | 0.8 pM | 0.5 pM | 51 pM | 831 pM | COC(=O)N[C@H](C(=O)N1CCC[C@H]1C(=O)Nc1ccc([C@H]2CC[C@H](c3ccc(NC(=O)[C@@H]4CCCN4C(=O)[C@@H](NC(=O)OC)C(C)C)cc3)N2c2ccc(N3CC[Si](C)(C)CC3)c(F)c2)cc1)C(C)C | –
